Assay results published in ChEMBL document CHEMBL4477236 (ACS Med Chem Lett, 2016).
Activity calls are given as the source filed them. The rule behind the calls is not given here.

Each compound was assayed on CWR22R (assay: Antitumor activity against human CWR22Rv1 cells xenografted in SCID mouse assessed as tumor growth inhibition at 0.15 mmol/kg, ip bid administered for 5 days per week relative to control). Settings: 22Rv1, ip, 120 h, read-out: TGI.
Type: functional
For C[C@]12CC[C@H](O)CC1=CC[C@@H]1[C@@H]2CC[C@]2(C)C(n3cnc4ccccc43)=CC[C@@H]12 [GALETERONE], the inhibition in vivo at 150 µmol/kg was 60%. Work on C[C@]12CC[C@H](OC(=O)n3ccnc3)CC1=CC[C@@H]1[C@@H]2CC[C@]2(C)C(n3cnc4ccccc43)=CC[C@@H]12 yielded an inhibition in vivo at 150 µmol/kg of 70%.

These compounds were tested against T1, Androgen receptor (Homo sapiens) (UniProt P10275) (assay: Inhibition of DHT-induced androgen receptor transactivation in human LNCaP cells at 10 uM after 24 hrs by luciferase reporter gene assay relative to control). Settings: not given.
T1 sequence (whole entry): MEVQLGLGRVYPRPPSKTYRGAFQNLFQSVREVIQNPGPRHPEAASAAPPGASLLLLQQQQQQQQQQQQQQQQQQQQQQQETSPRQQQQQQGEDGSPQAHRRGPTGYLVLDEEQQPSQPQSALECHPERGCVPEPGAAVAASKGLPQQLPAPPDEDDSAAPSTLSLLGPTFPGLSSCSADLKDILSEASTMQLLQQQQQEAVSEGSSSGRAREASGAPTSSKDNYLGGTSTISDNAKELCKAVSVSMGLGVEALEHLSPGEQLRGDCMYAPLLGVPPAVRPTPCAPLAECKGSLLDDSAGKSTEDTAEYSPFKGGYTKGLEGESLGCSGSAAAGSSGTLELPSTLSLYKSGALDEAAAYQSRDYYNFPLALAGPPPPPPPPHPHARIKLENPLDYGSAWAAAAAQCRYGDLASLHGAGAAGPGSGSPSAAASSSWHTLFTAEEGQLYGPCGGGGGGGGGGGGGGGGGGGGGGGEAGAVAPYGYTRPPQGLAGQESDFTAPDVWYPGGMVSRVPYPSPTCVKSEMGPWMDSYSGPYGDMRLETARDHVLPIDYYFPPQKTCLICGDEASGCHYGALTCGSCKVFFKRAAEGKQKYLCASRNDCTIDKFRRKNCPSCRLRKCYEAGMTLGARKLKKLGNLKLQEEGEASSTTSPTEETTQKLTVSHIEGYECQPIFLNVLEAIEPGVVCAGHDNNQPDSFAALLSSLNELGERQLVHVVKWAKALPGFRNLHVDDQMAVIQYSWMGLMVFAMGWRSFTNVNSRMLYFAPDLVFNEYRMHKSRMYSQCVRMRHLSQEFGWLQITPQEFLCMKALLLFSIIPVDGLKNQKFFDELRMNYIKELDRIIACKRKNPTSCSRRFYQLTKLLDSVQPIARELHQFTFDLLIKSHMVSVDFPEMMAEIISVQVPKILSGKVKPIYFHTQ
Type: cell-based
How it was run: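 LNCaP cells dual-transfected with the probasin luciferase reporter AAR2-luc plus the Renilla vector pRL-null. Cells treated with compound at 10 μM for 24 h with 10 nM DHT. Luminescence read and normalized to Renilla activity. Result expressed as fold induction over unstimulated baseline. Replicates from three independent experiments.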
C[C@]12CC[C@H](OCc3ccncc3)CC1=CC[C@@H]1[C@@H]2CC[C@]2(C)C(n3cnc4ccccc43)=CC[C@@H]12 was tested, and the inhibition was “Active”. For C[C@]12CC[C@@H]3c4ccc(C(=O)O)cc4CC[C@H]3[C@@H]1CC=C2n1cnc2ccccc21, the inhibition was “Active”. In the case of C[C@]12CC[C@H](OCc3ccccc3)CC1=CC[C@@H]1[C@@H]2CC[C@]2(C)C(n3cnc4ccccc43)=CC[C@@H]12, the inhibition is reported as “Active”. In the case of C[C@]12CC[C@H](n3ccnc3)CC1=CC[C@@H]1[C@@H]2CC[C@]2(C)C(n3cnc4ccccc43)=CC[C@@H]12, the inhibition is reported as “Active”. In the case of C[C@]12CC[C@H](OCc3cccnc3)CC1=CC[C@@H]1[C@@H]2CC[C@]2(C)C(n3cnc4ccccc43)=CC[C@@H]12, the inhibition is reported as “Active”. CO[C@H]1CC[C@@]2(C)C(=CC[C@@H]3[C@@H]2CC[C@]2(C)C(n4cnc5ccccc54)=CC[C@@H]32)C1 was tested, and the inhibition was “Active”.

The compounds below were run against T2, Androgen receptor (Homo sapiens, UniProt P10275) (assay: Inhibition of DHT-induced androgen receptor transactivation in human LNCaP cells after 24 hrs by luciferase reporter gene assay relative to control). Settings: not given.
T2 sequence (P10275 whole entry): T1 sequence (whole entry)
Type: cell-based
C[C@]12CC[C@H](OCc3ccncc3)CC1=CC[C@@H]1[C@@H]2CC[C@]2(C)C(n3cnc4ccccc43)=CC[C@@H]12 showed an EC50 of 1650 nM. C[C@]12CC[C@H](n3ccnc3)CC1=CC[C@@H]1[C@@H]2CC[C@]2(C)C(n3cnc4ccccc43)=CC[C@@H]12 gave an EC50 of 190 nM.

The compounds below were run against T1, Androgen receptor (Homo sapiens) (assay: Induction of AR-V7 degradation in human CWR22Rv1 cells at 15 uM after 24 hrs by Western blot analysis). Settings: not given.
Type: cell-based
How it was run: (§1)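 CWR22Rv1 prostate cancer cells exposed to compound at 15 μM for 24 h. Protein lysates analysed by Western blot for f-AR and AR-V7 expression.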
In the case of C[C@]12CC[C@H](OCc3ccncc3)CC1=CC[C@@H]1[C@@H]2CC[C@]2(C)C(n3cnc4ccccc43)=CC[C@@H]12, the Activity is reported as “Active”. For C[C@]12CC[C@@H]3c4ccc(C(=O)O)cc4CC[C@H]3[C@@H]1CC=C2n1cnc2ccccc21, the Activity was “Active”. C[C@]12CC[C@H](n3ccnc3)CC1=CC[C@@H]1[C@@H]2CC[C@]2(C)C(n3cnc4ccccc43)=CC[C@@H]12 was tested, and the Activity was “Active”. C[C@]12CC[C@H](OC(=O)n3ccnc3)CC1=CC[C@@H]1[C@@H]2CC[C@]2(C)C(n3cnc4ccccc43)=CC[C@@H]12 was tested, and the Activity was “Active”.

Each compound was assayed against T1, Androgen receptor (Homo sapiens) (assay: Induction of AR-V7 degradation in human CWR22Rv1 cells upto 7.5 uM after 72 hrs by Western blot analysis). Settings: not given.
Type: cell-based
How it was run: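 CWR22Rv1 cells treated across 0 → 7.5 μM for 72 h. Lysates analysed by Western blot for f-AR and AR-V7. EC50 taken from dose–response curves.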
With C[C@]12CC[C@H](OCc3ccncc3)CC1=CC[C@@H]1[C@@H]2CC[C@]2(C)C(n3cnc4ccccc43)=CC[C@@H]12 the Activity was “Active”. C[C@]12CC[C@H](n3ccnc3)CC1=CC[C@@H]1[C@@H]2CC[C@]2(C)C(n3cnc4ccccc43)=CC[C@@H]12 was tested, and the Activity was “Active”. C[C@]12CC[C@H](OC(=O)n3ccnc3)CC1=CC[C@@H]1[C@@H]2CC[C@]2(C)C(n3cnc4ccccc43)=CC[C@@H]12 was tested, and the Activity was “Active”.

The compounds below were run against T3, Steroid 17-alpha-hydroxylase/17,20 lyase (Homo sapiens, UniProt P05093) (assay: Inhibition of CYP17 (unknown origin)). Settings: not given.
T3 sequence (P05093 whole entry): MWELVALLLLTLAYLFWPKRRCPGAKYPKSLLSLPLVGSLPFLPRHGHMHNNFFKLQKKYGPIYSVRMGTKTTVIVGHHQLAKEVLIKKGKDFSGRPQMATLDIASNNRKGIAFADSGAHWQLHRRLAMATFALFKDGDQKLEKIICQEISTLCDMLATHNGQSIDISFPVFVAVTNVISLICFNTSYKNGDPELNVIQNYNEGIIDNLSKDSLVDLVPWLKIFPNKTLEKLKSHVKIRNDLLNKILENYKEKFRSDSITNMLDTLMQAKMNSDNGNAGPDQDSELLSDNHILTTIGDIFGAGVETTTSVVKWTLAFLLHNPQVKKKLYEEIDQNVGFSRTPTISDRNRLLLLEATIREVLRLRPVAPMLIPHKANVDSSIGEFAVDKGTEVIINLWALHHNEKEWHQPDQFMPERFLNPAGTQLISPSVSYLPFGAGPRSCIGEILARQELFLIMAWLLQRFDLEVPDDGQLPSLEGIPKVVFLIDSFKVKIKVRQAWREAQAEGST
How it was run: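 CYP17 enzyme activity measured in duplicate over a range of inhibitor concentrations. IC50 read from the dose–response curve as the concentration giving 50% inhibition.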
C[C@]12CC[C@H](OCc3ccncc3)CC1=CC[C@@H]1[C@@H]2CC[C@]2(C)C(n3cnc4ccccc43)=CC[C@@H]12 was tested, and the IC50 was > 15000 nM. With C[C@]12CC[C@H](O)CC1=CC[C@@H]1[C@@H]2CC[C@]2(C)C(n3cnc4ccccc43)=CC[C@@H]12 [GALETERONE] the IC50 was 140 nM. Work on C[C@]12CC[C@H](n3ccnc3)CC1=CC[C@@H]1[C@@H]2CC[C@]2(C)C(n3cnc4ccccc43)=CC[C@@H]12 yielded an IC50 of 480 nM. In the case of CO[C@H]1CC[C@@]2(C)C(=CC[C@@H]3[C@@H]2CC[C@]2(C)C(n4cnc5ccccc54)=CC[C@@H]32)C1, the IC50 is reported as 39000 nM.

These compounds were tested on LNCaP (assay: Antiproliferative activity against human LNCAP cells after 7 days by MTT assay). Settings: 168 h.
Type: functional, cell-based
How it was run: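 LNCaP cell growth measured by MTT assay. GI50, the concentration giving 50% growth inhibition, was obtained by nonlinear regression of dose–response curves pooled from at least three independent experiments; SEM < 10%.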
For C[C@]12CC[C@H](OCc3ccncc3)CC1=CC[C@@H]1[C@@H]2CC[C@]2(C)C(n3cnc4ccccc43)=CC[C@@H]12, the IC50 was 2.45 µM. C[C@]12CC[C@H](OCc3ccccc3)CC1=CC[C@@H]1[C@@H]2CC[C@]2(C)C(n3cnc4ccccc43)=CC[C@@H]12 gave an IC50 of 5.12 µM. In the case of C[C@]12CC[C@H](O)CC1=CC[C@@H]1[C@@H]2CC[C@]2(C)C(n3cnc4ccccc43)=CC[C@@H]12 [GALETERONE], the IC50 is reported as 3.93 µM. In the case of C[C@]12CC[C@H](n3ccnc3)CC1=CC[C@@H]1[C@@H]2CC[C@]2(C)C(n3cnc4ccccc43)=CC[C@@H]12, the IC50 is reported as 1.64 µM. In the case of C[C@]12CC[C@H](OCc3cccnc3)CC1=CC[C@@H]1[C@@H]2CC[C@]2(C)C(n3cnc4ccccc43)=CC[C@@H]12, the IC50 is reported as 4.26 µM. With CO[C@H]1CC[C@@]2(C)C(=CC[C@@H]3[C@@H]2CC[C@]2(C)C(n4cnc5ccccc54)=CC[C@@H]32)C1 the IC50 was 8.71 µM.

Each compound was assayed on CWR22R (assay: Antiproliferative activity against human CWR22Rv1 cells after 7 days by MTT assay). Settings: 22Rv1, 168 h.
Type: functional, cell-based
How it was run: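 MTT proliferation assay in CWR22Rv1 human prostate cancer cells. GI50, the concentration causing 50% growth inhibition, was read from dose–response curves.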
In the case of C[C@]12CC[C@H](OCc3ccncc3)CC1=CC[C@@H]1[C@@H]2CC[C@]2(C)C(n3cnc4ccccc43)=CC[C@@H]12, the IC50 is reported as 3240 nM. In the case of C[C@]12CC[C@H](OCc3ccccc3)CC1=CC[C@@H]1[C@@H]2CC[C@]2(C)C(n3cnc4ccccc43)=CC[C@@H]12, the IC50 is reported as 1200 nM. C[C@]12CC[C@H](O)CC1=CC[C@@H]1[C@@H]2CC[C@]2(C)C(n3cnc4ccccc43)=CC[C@@H]12 [GALETERONE] gave an IC50 of 8910 nM. With C[C@]12CC[C@H](n3ccnc3)CC1=CC[C@@H]1[C@@H]2CC[C@]2(C)C(n3cnc4ccccc43)=CC[C@@H]12 the IC50 was 2540 nM. Compound C[C@]12CC[C@H](OCc3cccnc3)CC1=CC[C@@H]1[C@@H]2CC[C@]2(C)C(n3cnc4ccccc43)=CC[C@@H]12 has an IC50 of 810 nM. With CO[C@H]1CC[C@@]2(C)C(=CC[C@@H]3[C@@H]2CC[C@]2(C)C(n4cnc5ccccc54)=CC[C@@H]32)C1 the IC50 was 7500 nM.

These compounds were tested against T1, Androgen receptor (Homo sapiens) (assay: Induction of full length androgen receptor degradation in human CWR22Rv1 cells at 15 uM after 24 hrs by Western blot analysis). Settings: not given.
Type: cell-based
How it was run: as §1
For C[C@]12CC[C@H](OCc3ccncc3)CC1=CC[C@@H]1[C@@H]2CC[C@]2(C)C(n3cnc4ccccc43)=CC[C@@H]12, the Activity was “Active”. C[C@]12CC[C@H](n3ccnc3)CC1=CC[C@@H]1[C@@H]2CC[C@]2(C)C(n3cnc4ccccc43)=CC[C@@H]12 was tested, and the Activity was “Active”.
